# Test results reported in ChEMBL document CHEMBL5724801, “EUbOPEN Chemogenomics Library - Multiplex” (2024).
# Several values for one entry are separate records, joined by “and”; a condition that tells them apart may be missing. Equal values may be shown once.
# Tested on: HEK-293T
# Assay: Multiplex assay against HEK293T
# Format: toxicity, cell-based
# Settings: human
# In short: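 With compound added, live cells were imaged on a CQ1 microscope at 37°C and 5% CO2; staining with Hoechst33342, BioTracker Green Microtubule Cytoskeleton Dye, MitoTracker Red and Annexin V Alexa Fluor 680 had been done at seeding. The CellPathfinder machine-learning gating scheme split cells into Hoechst high-intensity objects or normal cells, normal cells into healthy, pyknosed or fragmented nuclei, and pyknosed cells into mitotic or apoptotic. The tubulin, mitochondrial-mass and membrane-permeability phenotypes are per cents of healthy-nucleus cells.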
# [1] = 12 h, 1 µM, compound concentration 1 uM
# [2] = 12 h, 10 µM, compound concentration 10 uM
# [3] = 24 h, 1 µM, compound concentration 1 uM
# [4] = 24 h, 10 µM, compound concentration 10 uM
# [5] = 48 h, 1 µM, compound concentration 1 uM
# [6] = 48 h, 10 µM, compound concentration 10 uM
smiles,measurement,setting,value
Cn1cnc(-c2cnc(O[C@H]3CCN(C(=O)Cc4ccc(OC(F)(F)F)cc4)C[C@H]3F)c(C(N)=O)c2)c1,Population Hoechst High Intensity Objects (%),[1],0.47% and 4.71%
same,Population Mitotic Cells (%),[1],91.23% and 91.04%
same,Population Normal (%),[1],99.53% and 95.29%
same,Population Pyknosed Nuclei (%),[1],40.24% and 73.63%
same,Total Cell Count,[1],191
same,Population Hoechst High Intensity Objects (%),[2],0.68% and 0.69%
same,Population Mitotic Cells (%),[2],87.04% and 85.37%
same,Population Normal (%),[2],99.32% and 99.31%
same,Population Pyknosed Nuclei (%),[2],55.29% and 86.01%
same,Total Cell Count,[2],144
same,Population Healthy Nuclei (%),[3],76.21% and 29.41%
same,Population Hoechst High Intensity Objects (%),[3],0.45% and 3.61%
same,Population Mitotic Cells (%),[3],88.44% and 91.13%
same,Population Normal (%),[3],99.55% and 96.39%
same,Population Pyknosed Nuclei (%),[3],22.27% and 66.31%
same,Population Hoechst High Intensity Objects (%),[4],0.8% and 0%
same,Population Mitotic Cells (%),[4],68.57% and 83.33%
same,Population Normal (%),[4],99.2% and 100%
same,Population Pyknosed Nuclei (%),[4],37.84% and 76.43%
same,Total Cell Count,[4],373 and 157
same,Population Healthy Nuclei (%),[5],86.49% and 68.91%
same,Population Hoechst High Intensity Objects (%),[5],0% and 0.42%
same,Population Mitotic Cells (%),[5],89.54% and 83.58%
same,Population Normal (%),[5],100% and 99.58%
same,Population Pyknosed Nuclei (%),[5],10.34% and 28.15%
same,Population Healthy Nuclei (%),[6],80.81% and 60.93%
same,Population Hoechst High Intensity Objects (%),[6],0% and 2.27%
same,Population Mitotic Cells (%),[6],82.61% and 79.27%
same,Population Normal (%),[6],100% and 97.73%
same,Population Pyknosed Nuclei (%),[6],16.11% and 38.14%
CC/C(=C(\c1ccc(O)cc1)c1ccc(OCCN(C)C)cc1)c1ccccc1 [AFIMOXIFENE],Population Apoptotic (%),[1],6.54% and 11.93%
same,Population Fragmented Nuclei (%),[1],0.55% and 3.45%
same,Population Healthy Nuclei (%),[1],57.18% and 21.38%
same,Population Hoechst High Intensity Objects (%),[1],0.28% and 0%
same,Population Membrane Permeable-Phenotype (%),[1],0.48% and 0%
same,Population Mitochondria Different-Phenotype (%),[1],43.96% and 29.03%
same,Population Mitotic Cells (%),[1],93.46% and 88.07%
same,Population Normal (%),[1],99.72% and 100%
same,Population Pyknosed Nuclei (%),[1],42.27% and 75.17%
same,Total Cell Count,[1],363 and 145
same,Population Apoptotic (%),[2],25.32% and 29.82%
same,Population Fragmented Nuclei (%),[2],2.69% and 7.52%
same,Population Hoechst High Intensity Objects (%),[2],0%
same,Population Mitochondria Different-Phenotype (%),[2],25.19% and 44.44%
same,Population Mitotic Cells (%),[2],74.68% and 70.18%
same,Population Normal (%),[2],100%
same,Population Pyknosed Nuclei (%),[2],53.2% and 85.71%
same,Population Tubulin-Different-Phenotype (%),[2],8.4% and 22.22%
same,Total Cell Count,[2],297 and 133
same,Population Apoptotic (%),[3],8.84% and 19.33%
same,Population Fragmented Nuclei (%),[3],1.87% and 0.54%
same,Population Healthy Nuclei (%),[3],75.2% and 35.48%
same,Population Hoechst High Intensity Objects (%),[3],0%
same,Population Membrane Permeable-Phenotype (%),[3],1.45% and 3.03%
same,Population Mitochondria Different-Phenotype (%),[3],15.56% and 16.67%
same,Population Mitotic Cells (%),[3],91.16% and 80.67%
same,Population Normal (%),[3],100%
same,Population Pyknosed Nuclei (%),[3],22.93% and 63.98%
same,Population Tubulin-Different-Phenotype (%),[3],15.56% and 13.64%
same,Population Apoptotic (%),[4],49.01% and 63.64%
same,Population Fragmented Nuclei (%),[4],2.59% and 6.2%
same,Population Hoechst High Intensity Objects (%),[4],0%
same,Population Membrane Permeable-Phenotype (%),[4],0.44% and 4.55%
same,Population Mitochondria Different-Phenotype (%),[4],40.44% and 36.36%
same,Population Mitotic Cells (%),[4],50.99% and 36.36%
same,Population Normal (%),[4],100%
same,Population Pyknosed Nuclei (%),[4],39.12% and 76.74%
same,Population Tubulin-Different-Phenotype (%),[4],28.44% and 27.27%
same,Total Cell Count,[4],386 and 129
same,Population Apoptotic (%),[5],7.69% and 13.19%
same,Population Fragmented Nuclei (%),[5],1.84% and 1.61%
same,Population Healthy Nuclei (%),[5],85.71% and 61.85%
same,Population Hoechst High Intensity Objects (%),[5],0% and 0.8%
same,Population Membrane Permeable-Phenotype (%),[5],6.52% and 3.25%
same,Population Mitochondria Different-Phenotype (%),[5],18.34% and 27.92%
same,Population Mitotic Cells (%),[5],92.31% and 86.81%
same,Population Normal (%),[5],100% and 99.2%
same,Population Pyknosed Nuclei (%),[5],12.45% and 36.55%
same,Population Apoptotic (%),[6],39.87% and 62.5%
same,Population Fragmented Nuclei (%),[6],2.24% and 6.98%
same,Population Healthy Nuclei (%),[6],66.53% and 24.81%
same,Population Hoechst High Intensity Objects (%),[6],0.2% and 0%
same,Population Membrane Permeable-Phenotype (%),[6],3.37% and 9.38%
same,Population Mitochondria Different-Phenotype (%),[6],77.3% and 65.62%
same,Population Mitotic Cells (%),[6],60.13% and 37.5%
same,Population Normal (%),[6],99.8% and 100%
same,Population Pyknosed Nuclei (%),[6],31.22% and 68.22%
